Converted amounts (≈) assume the structure as drawn. Blank lines part the entries; values can stand above or below the compound they belong to.
What was measured:
[1] = biological target: T1, Leukotriene B4 receptor 1 (Homo sapiens, UniProt Q15722); assay: Antagonist activity at BLT1 receptor expressed in human HL60 cells assessed as inhibition of LTB4-stimulated calcium flux after 30 mins; format: functional, cell-based, HL-60
Summary of the method: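 HL-60 cells grown in RPMI-1640 with 20% FBS were plated at 2.0 × 10^5 cells/ml with 1 μM retinoic acid. They were dye-loaded in HBSS/20 mM HEPES/5 mM probenecid (0.05% BSA in the replacement buffer) for 1 h at 37 C. Compound (5 × 10^-11 to 3 × 10^-6 M final) was added for 30 min at room temperature, then 0.5 μM LTB4. Fluorescence was read every 1.5 s for 100 s and peak increase scored as % inhibition versus DMSO control.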

Cytochrome P450 1A2 = biological target: T2, Cytochrome P450 1A2 (Homo sapiens, UniProt P05177); assay: Inhibition of CYP1A2 by fluorescence method; format: ADME
T2 sequence (P05177 whole entry): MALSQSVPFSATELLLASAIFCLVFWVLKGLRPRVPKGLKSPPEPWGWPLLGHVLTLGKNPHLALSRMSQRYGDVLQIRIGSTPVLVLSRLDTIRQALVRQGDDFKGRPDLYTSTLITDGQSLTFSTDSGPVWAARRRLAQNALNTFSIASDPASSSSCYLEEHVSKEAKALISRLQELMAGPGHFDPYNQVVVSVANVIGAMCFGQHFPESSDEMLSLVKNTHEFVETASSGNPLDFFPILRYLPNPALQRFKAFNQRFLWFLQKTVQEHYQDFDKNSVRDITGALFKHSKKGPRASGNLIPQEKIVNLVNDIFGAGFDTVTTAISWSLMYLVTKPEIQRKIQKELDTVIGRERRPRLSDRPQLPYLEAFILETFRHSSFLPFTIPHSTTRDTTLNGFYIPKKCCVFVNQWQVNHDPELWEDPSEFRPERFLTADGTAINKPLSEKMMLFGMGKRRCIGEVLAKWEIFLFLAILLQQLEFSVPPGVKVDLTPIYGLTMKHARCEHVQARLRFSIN
Summary of the method: (§1)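 Cytochrome P450 high-throughput panel (1A2, 2D6, 2C9, 2C19, 3A4) using fluorogenic substrates; IC50 reported.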

Cytochrome P450 3A4 = Cytochrome P450 3A4 (Homo sapiens, UniProt P08684); assay: Inhibition of CYP3A4 fluorescence method; format: ADME
Sequence of Cytochrome P450 3A4 (P08684 whole entry): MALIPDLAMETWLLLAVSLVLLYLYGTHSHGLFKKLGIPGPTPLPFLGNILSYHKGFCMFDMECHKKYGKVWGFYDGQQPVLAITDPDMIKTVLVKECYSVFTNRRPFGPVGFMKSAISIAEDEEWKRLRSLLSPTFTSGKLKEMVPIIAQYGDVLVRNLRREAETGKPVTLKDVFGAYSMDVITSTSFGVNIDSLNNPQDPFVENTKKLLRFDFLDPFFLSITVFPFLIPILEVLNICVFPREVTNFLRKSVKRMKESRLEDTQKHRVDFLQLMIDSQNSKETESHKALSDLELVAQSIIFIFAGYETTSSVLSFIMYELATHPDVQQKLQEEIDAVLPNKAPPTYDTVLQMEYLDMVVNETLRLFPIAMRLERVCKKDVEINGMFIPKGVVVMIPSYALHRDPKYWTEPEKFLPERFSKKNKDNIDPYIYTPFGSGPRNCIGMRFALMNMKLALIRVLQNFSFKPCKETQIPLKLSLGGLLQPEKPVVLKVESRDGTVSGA
Summary of the method: (§2)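 High-throughput CYP panel covering 1A2, 2D6, 2C9, 2C19 and 3A4, using fluorogenic substrates. IC50 was determined in μM.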

Cytochrome P450 2D6 = Cytochrome P450 2D6 (Homo sapiens, UniProt P10635); assay: Inhibition of CYP2D6 fluorescence method; format: ADME; summary of the method: as §2
Sequence of Cytochrome P450 2D6 (P10635 whole entry): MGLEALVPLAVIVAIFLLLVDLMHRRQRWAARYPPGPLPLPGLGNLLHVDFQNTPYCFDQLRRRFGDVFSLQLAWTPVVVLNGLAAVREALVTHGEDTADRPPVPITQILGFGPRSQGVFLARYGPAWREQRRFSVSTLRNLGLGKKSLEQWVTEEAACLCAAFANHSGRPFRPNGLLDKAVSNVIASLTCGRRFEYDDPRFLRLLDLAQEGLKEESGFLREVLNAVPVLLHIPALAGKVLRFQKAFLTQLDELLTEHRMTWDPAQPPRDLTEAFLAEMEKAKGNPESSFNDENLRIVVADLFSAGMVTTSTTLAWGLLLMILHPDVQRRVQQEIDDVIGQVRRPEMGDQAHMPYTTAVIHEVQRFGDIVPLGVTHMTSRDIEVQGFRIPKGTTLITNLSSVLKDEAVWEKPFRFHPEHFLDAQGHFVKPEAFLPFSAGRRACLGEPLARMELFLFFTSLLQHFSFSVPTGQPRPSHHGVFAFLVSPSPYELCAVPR

[2] = biological target: T3, Voltage-gated inwardly rectifying potassium channel KCNH2 (Homo sapiens, UniProt Q12809); assay: Inhibition of human ERG expressed in CHO cells assessed as reduction of current amplitude
T3 sequence (Q12809 whole entry): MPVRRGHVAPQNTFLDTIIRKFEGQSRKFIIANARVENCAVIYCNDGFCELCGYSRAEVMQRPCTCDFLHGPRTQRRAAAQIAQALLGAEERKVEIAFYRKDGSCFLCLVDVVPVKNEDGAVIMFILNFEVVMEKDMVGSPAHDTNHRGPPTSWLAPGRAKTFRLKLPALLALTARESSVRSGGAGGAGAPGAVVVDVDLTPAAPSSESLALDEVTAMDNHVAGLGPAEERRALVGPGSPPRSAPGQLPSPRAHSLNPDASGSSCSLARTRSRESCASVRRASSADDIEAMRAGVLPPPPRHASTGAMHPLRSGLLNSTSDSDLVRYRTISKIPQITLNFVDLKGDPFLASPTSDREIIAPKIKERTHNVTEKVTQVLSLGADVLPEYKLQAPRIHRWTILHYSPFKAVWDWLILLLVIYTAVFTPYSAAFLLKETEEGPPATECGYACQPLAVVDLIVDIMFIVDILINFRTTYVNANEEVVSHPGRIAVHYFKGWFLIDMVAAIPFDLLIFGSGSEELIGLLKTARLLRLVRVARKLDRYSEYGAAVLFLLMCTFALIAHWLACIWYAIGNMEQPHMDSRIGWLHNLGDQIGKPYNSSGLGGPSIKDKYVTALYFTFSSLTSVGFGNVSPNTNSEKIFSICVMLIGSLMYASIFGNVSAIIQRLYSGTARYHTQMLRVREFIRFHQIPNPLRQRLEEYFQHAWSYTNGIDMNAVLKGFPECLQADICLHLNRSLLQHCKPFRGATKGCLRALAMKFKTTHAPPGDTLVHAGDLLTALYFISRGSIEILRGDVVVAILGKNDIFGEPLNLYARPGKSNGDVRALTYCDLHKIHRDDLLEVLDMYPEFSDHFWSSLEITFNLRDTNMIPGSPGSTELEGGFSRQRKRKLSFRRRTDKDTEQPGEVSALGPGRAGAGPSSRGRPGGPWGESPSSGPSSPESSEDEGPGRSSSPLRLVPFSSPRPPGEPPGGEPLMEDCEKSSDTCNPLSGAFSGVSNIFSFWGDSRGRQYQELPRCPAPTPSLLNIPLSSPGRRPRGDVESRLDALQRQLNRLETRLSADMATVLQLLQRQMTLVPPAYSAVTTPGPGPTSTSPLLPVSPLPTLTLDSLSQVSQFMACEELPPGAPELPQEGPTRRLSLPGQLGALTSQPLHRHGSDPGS

[3] = Lipophilicity, log D of compound at pH 7.4; details: buffer
[4] = Solubility of compound in small intestinal contents in the fasted state at pH 6.5; format: ADME
Summary of the method: (§3)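 Solubility measured in simulated intestinal fluid at pH 5.0 (fed) or pH 6.5 (fasted), reported in μg/mL.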

[5] = biological target: T4, Leukotriene B4 receptor 2 (Homo sapiens, UniProt Q9NPC1); assay: Antagonist activity at FLAG-tagged human BLT2 receptor expressed in HEK293 cells assessed as inhibition of LTB4-stimulated calcium mobilization preincubated for 10 mins before LTB4 challenge; format: functional, cell-based
T4 sequence (Q9NPC1 whole entry): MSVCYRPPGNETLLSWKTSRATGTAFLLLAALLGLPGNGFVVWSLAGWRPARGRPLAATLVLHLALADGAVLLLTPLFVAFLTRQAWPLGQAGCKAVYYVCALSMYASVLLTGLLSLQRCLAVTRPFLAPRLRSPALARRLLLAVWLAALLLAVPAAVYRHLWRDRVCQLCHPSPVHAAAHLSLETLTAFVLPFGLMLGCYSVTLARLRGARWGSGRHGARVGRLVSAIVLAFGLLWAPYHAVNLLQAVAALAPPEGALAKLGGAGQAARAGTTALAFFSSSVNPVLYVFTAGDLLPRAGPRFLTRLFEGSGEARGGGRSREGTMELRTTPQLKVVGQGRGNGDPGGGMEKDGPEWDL

[6] = biological target: T3, Voltage-gated inwardly rectifying potassium channel KCNH2; assay: Inhibition of human ERG expressed in CHO cells at 3 uM assessed as reduction of current amplitude
Cytochrome P450 2C19 = Cytochrome P450 2C19 (Homo sapiens, UniProt P33261); assay: Inhibition of CYP2C19 fluorescence method; format: ADME; summary of the method: as §1
Sequence of Cytochrome P450 2C19 (P33261 whole entry): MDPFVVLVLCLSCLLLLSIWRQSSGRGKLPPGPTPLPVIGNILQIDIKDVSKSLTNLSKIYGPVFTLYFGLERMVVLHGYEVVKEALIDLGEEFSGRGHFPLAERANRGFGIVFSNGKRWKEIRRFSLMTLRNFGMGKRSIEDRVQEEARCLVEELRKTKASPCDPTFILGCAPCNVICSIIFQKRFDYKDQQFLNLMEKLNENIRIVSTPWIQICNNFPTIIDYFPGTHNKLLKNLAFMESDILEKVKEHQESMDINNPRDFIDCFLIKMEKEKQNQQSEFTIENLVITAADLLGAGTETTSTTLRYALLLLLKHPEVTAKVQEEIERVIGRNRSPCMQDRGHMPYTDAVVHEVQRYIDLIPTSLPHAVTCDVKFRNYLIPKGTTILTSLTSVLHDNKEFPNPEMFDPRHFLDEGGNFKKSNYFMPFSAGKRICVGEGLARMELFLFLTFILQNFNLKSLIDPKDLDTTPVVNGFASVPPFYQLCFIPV

Cytochrome P450 2C9 [7] = biological target: T5, Cytochrome P450 2C9 (Homo sapiens, UniProt P11712); assay: Inhibition of CYP2C9 fluorescence method; format: ADME
T5 sequence (P11712 whole entry): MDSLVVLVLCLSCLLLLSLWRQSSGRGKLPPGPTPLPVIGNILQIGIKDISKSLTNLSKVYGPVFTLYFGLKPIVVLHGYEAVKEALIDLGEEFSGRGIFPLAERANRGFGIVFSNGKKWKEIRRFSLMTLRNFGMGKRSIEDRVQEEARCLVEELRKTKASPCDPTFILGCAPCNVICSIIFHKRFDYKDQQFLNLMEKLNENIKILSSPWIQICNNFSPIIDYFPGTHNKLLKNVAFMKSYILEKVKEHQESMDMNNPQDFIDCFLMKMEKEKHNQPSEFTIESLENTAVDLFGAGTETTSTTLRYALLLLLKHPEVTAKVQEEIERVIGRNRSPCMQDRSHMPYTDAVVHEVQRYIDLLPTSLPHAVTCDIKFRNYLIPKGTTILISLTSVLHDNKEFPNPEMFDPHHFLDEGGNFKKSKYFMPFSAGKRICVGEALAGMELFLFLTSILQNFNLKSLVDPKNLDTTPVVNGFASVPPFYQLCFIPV

Cytochrome P450 2C9 [8] = biological target: T5, Cytochrome P450 2C9; assay: Inhibition of CYP2C9 by LC/MS method; format: ADME
[9] = biological target: T1, Leukotriene B4 receptor 1; assay: Antagonist activity at FLAG-tagged human BLT1 receptor expressed in HEK293 cells assessed as inhibition of LTB4-stimulated calcium mobilization preincubated for 10 mins before LTB4 challenge; format: functional, cell-based
[10] = Solubility of compound in small intestinal contents in the fed state at pH 5; format: ADME; summary of the method: as §3
Neutrophil = assay: Inhibition of LTB4-stimulated human neutrophils migration after 30 mins by using CyQuant GR fluorescent dye; format: functional, cell-based
Summary of the method: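 Human blood neutrophils (95-97% pure, isolated over Lympholyte-poly) at 5 × 10^6 cells/mL were preincubated with compound (3 × 10^-12 to 1 × 10^-6 M final) for 30 min at 37 C. Migration toward 100 ng/mL LTB4 across a polycarbonate membrane ran 90 min at 37 C. Migrated cells were lysed with CyQuant GR and read at 480/520 nm. IC50 was taken from a sigmoidal fit of % inhibition.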

[11] = Oral bioavailability in Sprague-Dawley rat at 10 mg/kg, po; format: ADME, organism-based; details: in vivo
Summary of the method: (§4)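 Rat single-dose PK, n = 3, with oral dosing at 10 mg/kg and intravenous dosing at 2.5 or 5 mg/kg.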

[12] = Clearance in Sprague-Dawley rat at 5 mg/kg, iv; format: ADME, organism-based; set-up: dose 5 mg/kg, route intravenous; details: in vivo; summary of the method: as §4
[13] = Tmax in Sprague-Dawley rat at 10 mg/kg, po; format: ADME, organism-based; set-up: dose 10 mg/kg, route oral; details: in vivo; summary of the method: as §4
[14] = Half life in Sprague-Dawley rat at 10 mg/kg, po; format: ADME, organism-based; set-up: dose 10 mg/kg, route oral; details: in vivo; summary of the method: as §4
[15] = Volume of distribution at steady state in Sprague-Dawley rat at 5 mg/kg, iv; format: ADME, organism-based; set-up: dose 5 mg/kg, route intravenous; details: in vivo, read-out: Vdss; summary of the method: as §4
[16] = Cmax in Sprague-Dawley rat at 10 mg/kg, po; format: ADME, organism-based; set-up: dose 10 mg/kg, route oral; details: in vivo; summary of the method: as §4
[17] = Half life in Sprague-Dawley rat at 5 mg/kg, iv; format: ADME, organism-based; set-up: dose 5 mg/kg, route intravenous; details: in vivo; summary of the method: as §4
[18] = Homo sapiens, Neutrophil, 0.5 h, read-out: IC50

T1 sequence (Q15722 whole entry): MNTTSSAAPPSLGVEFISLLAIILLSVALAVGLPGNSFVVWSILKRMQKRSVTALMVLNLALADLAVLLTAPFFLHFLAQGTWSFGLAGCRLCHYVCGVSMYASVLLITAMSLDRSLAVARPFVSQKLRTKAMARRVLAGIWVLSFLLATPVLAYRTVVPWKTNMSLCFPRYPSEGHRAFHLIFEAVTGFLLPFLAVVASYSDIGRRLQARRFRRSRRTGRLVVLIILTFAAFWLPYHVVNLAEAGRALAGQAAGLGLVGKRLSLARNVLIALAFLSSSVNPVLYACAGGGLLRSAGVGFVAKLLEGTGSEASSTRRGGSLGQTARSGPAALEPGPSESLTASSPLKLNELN

IC50 ([1]; read-out: IC50): 14 nM
Structure (SMILES): O=C(O)CCCOc1cccc(CCCCCCOc2cc(-c3cccc(F)c3)cc(-c3ccc4[nH]ccc4c3)c2)c1CCC(=O)O

IC50 (Cytochrome P450 1A2): > 7500 nM
IC50 (Cytochrome P450 3A4): > 7500 nM
IC50 (Cytochrome P450 2D6): > 7500 nM
logD [3]: 0.7
solubility [4]: 27.3 µg/mL (≈ 47 µM)
IC50 [5]: 628 nM
IC50 (Cytochrome P450 2C19): > 7500 nM
IC50 ([1]; read-out: IC50): 0.21 nM
IC50 (Cytochrome P450 2C9 [7]): > 50000 nM
IC50 (Cytochrome P450 2C9 [8]): > 12500 nM
IC50 [9]: 38.5 nM
solubility [10]: 338 µg/mL (≈ 582 µM)
Structure (SMILES): O=C(O)CCCOc1cccc(CCCCCCOc2cc(-c3ccccc3)cc(-c3ccccc3)c2)c1CCC(=O)O
IC50 [2]: > 3000 nM
INH [6]: Not Active

IC50 (Cytochrome P450 1A2): > 7500 nM
IC50 (Cytochrome P450 3A4): > 7500 nM
IC50 (Cytochrome P450 2D6): > 7500 nM
logD [3]: 2.44
solubility [4]: 27.1 µg/mL (≈ 42.2 µM)
IC50 (Cytochrome P450 2C19): > 7500 nM
IC50 ([1]; read-out: IC50): 0.61 nM
IC50 (Cytochrome P450 2C9 [7]): 7600 nM
solubility [10]: 38.1 µg/mL (≈ 59.3 µM)
IC50 (Neutrophil; [18]): 7.67 nM
Structure (SMILES): O=C(O)CCCOc1cccc(CCCCCCOc2cc(-c3ccc4c(c3)OCO4)cc(-c3ccccc3F)c2)c1CCC(=O)O
INH [6]: Not Active

IC50 ([1]; read-out: IC50): 0.18 nM
IC50 (Neutrophil; [18]): 0.2 nM
Structure (SMILES): O=C(O)CCCOc1cccc(CCCCCCOc2cc(-c3ccncc3)cc(-c3cccc(F)c3)c2)c1CCC(=O)O

Structure (SMILES): O=C(O)CCCOc1cccc(CCCCCCOc2cc(-c3ccncc3)cc(-c3ccncc3)c2)c1CCC(=O)O
IC50 (Cytochrome P450 1A2): > 7500 nM
bioavailability [11]: 10%
clearance [12]: 28.1 mL/min/kg
IC50 (Cytochrome P450 3A4): > 7500 nM
IC50 (Cytochrome P450 2D6): > 7500 nM
Tmax [13]: 5 h
logD [3]: 1.78
solubility [4]: 22.7 µg/mL (≈ 39 µM)
IC50 [5]: 143 nM
INH [6]: Not Active
IC50 (Cytochrome P450 2C19): > 7500 nM
half-life [14]: 4.52 h
IC50 ([1]; read-out: IC50): 0.07 nM
Vd [15]: 1.55 L/kg
IC50 (Cytochrome P450 2C9 [7]): 340 nM
IC50 (Cytochrome P450 2C9 [8]): 900 nM
Cmax [16]: 310 nM
IC50 [9]: 71 nM
solubility [10]: 61 µg/mL (≈ 105 µM)
half-life [17]: 4.52 h

IC50 ([1]; read-out: IC50): 0.2 nM
Structure (SMILES): O=C(O)CCCOc1cccc(CCCCCCOc2cc(-c3ccncc3)cc(-c3ccsc3)c2)c1CCC(=O)O

IC50 ([1]; hl-60): Not Active
IC50 (Neutrophil; neutrophil): Not Active
Structure (SMILES): CCc1cc(C(C)=O)c(O)cc1OCCCCCC(C)(C)c1nn[nH]n1 [LY-255283]

IC50 ([1]; read-out: IC50): 60.2 nM
Structure (SMILES): O=C(O)CCCOc1cccc(CCCCCCOc2cc(-c3ccc(F)cc3)cc(-c3ccc4c(c3)OCCO4)c2)c1CCC(=O)O

IC50 ([1]; read-out: IC50): 0.22 nM
IC50 (Neutrophil; [18]): 0.1 nM
Structure (SMILES): O=C(O)CCCOc1cccc(CCCCCCOc2cc(-c3ccncc3)cc(-c3ccc4c(c3)OCO4)c2)c1CCC(=O)O

IC50 ([1]; read-out: IC50): 5.35 nM
Structure (SMILES): O=C(O)CCCOc1cccc(CCCCCCOc2cc(-c3cncnc3)cc(-c3cncnc3)c2)c1CCC(=O)O

IC50 ([1]; read-out: IC50): 0.58 nM
Structure (SMILES): O=C(O)CCCOc1cccc(CCCCCCOc2cc(-c3ccsc3)cc(-c3ccsc3)c2)c1CCC(=O)O

— ChEMBL document CHEMBL1158546, “Discovery of novel and potent leukotriene B4 receptor antagonists. Part 1” (J Med Chem, 2010)
